{
  "source": "paper PMC4297623",
  "about": "(Nature, 2011)",
  "key": {"RS11846 cells": {"system": "RS11846 cells", "experiment": "Transwell migration of RS11846 cells", "type": "cell-based", "details": "transwell assay"}, "EBI2 [1]": {"target": "T1, EBI2 (Homo sapiens, UniProt P32249)", "T1 sequence (P32249 whole entry)": "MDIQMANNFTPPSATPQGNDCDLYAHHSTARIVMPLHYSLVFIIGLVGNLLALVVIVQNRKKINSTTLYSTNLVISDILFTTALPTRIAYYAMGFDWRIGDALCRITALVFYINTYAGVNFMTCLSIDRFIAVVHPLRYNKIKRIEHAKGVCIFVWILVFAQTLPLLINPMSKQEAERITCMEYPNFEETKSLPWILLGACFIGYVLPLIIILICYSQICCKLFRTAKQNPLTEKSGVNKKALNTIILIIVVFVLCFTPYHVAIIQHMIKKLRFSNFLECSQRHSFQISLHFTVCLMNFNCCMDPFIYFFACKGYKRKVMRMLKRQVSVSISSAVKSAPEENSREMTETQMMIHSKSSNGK", "experiment": "Radioligand binding to membranes from EBI2 expressing CHO cells"}, "EBI2 [2]": {"target": "T1, EBI2", "experiment": "GTPγ35S binding functional assay", "type": "biochemical"}, "EBI2 [3]": {"target": "T1, EBI2", "experiment": "Calcium mobilization", "type": "cell-based"}, "EBI2 [4]": {"target": "T1, EBI2", "type": "cell-based"}, "[5]": {"system": "Membranes from parental cells lacking EBI2 receptor", "experiment": "Radioligand binding to membranes from parental cells lacking EBI2", "details": "data not shown"}, "[6]": {"system": "8 different nuclear hormone receptors including LXR", "experiment": "Panel of reporter gene assays against nuclear hormone receptors", "type": "cell-based", "details": "8 nuclear hormone receptors including LXR"}, "31 different GPCRs": {"system": "31 different GPCRs", "experiment": "Panel of GPCR assays", "type": "cell-based"}, "[7]": {"system": "EBI2 expressing cell line (M12)", "experiment": "Migration bioassay with EBI2 expressing reporter cell line", "type": "cell-based", "details": "attraction of EBI2 expressing cell line (Fig. S8c)", "summary_of_the_method": "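Chemoattraction bioassay: M12 reporter cells, with or without EBI2, exposed to the oxysterol ligand; read-out is migration of cells toward it. The same assay was also run on spleen and lymph node tissue extracts from wild-type and Ch25h-deficient mice.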"}, "[8]": {"system": "Parental cells lacking the EBI2 receptor", "experiment": "Calcium mobilization in parental cell line lacking EBI2", "type": "cell-based", "details": "parental cell line without EBI2"}, "[9]": {"system": "EBV-infected human B cell line", "experiment": "Transwell migration of EBV-infected B cells", "type": "cell-based", "details": "transwell assay; bell shaped activity curve", "summary_of_the_method": "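Transwell chemotaxis of an EBV-infected human B cell line toward oxysterol test compounds in the lower chamber. Samples run in duplicate.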"}, "[10]": {"system": "bone marrow-derived dendritic cells", "experiment": "Transwell migration of bone marrow-derived dendritic cells", "type": "cell-based, mice", "details": "transwell assay", "summary_of_the_method": "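Dendritic cells derived from the bone marrow of wild-type and Ebi2(−/−) mice, tested side by side for transwell migration toward oxysterol test compounds. Samples run in quadruplicate.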"}, "[11]": {"details": "read-out: GTPγ^35S Binding EC50, n = 3-4, ± standard deviation"}, "[12]": {"details": "read-out: [^3H]-7α, 25-OHC Binding IC50, displacement of 10 nM 3H-7α, 25-OHC from membranes of EBI2 expressing CHO cells, n = 3-4, ± standard deviation"}, "[13]": {"details": "read-out: Ca^2+ Fluorescence EC50, FLIPR, CHO cells stably expressing EBI2, n = 3-4, ± standard deviation"}},
  "note": "Where two headings read alike, the source gives them in different places.",
  "data": [
    {"compound": "pertussis toxin", "values": [
      {"measurement": "effect on oxysterol-mediated attraction of RS11846 cells", "setting": "RS11846 cells; presence of pertussis toxin", "value": "could be blocked"}
    ]},
    {"compound": "[3H]C1(O)C=C2CC(O)CCC2(C)C2CCC3(C)C(C(C)CCCC(C)(C)O)CCC3C21", "note": "(stereo not drawn) [[^3H]-7β, 25-OHC]", "values": [
      {"measurement": "specific binding of radioligand to EBI2 membranes", "setting": "EBI2 [1]; EBI2 membranes", "value": "no specific binding"}
    ]},
    {"compound": "C[C@@H](CO)CCC[C@@H](C)[C@H]1CC[C@H]2[C@@H]3[C@@H](O)C=C4C[C@@H](O)CC[C@]4(C)[C@H]3CC[C@]12C", "note": "[7β, 27-OHC]", "values": [
      {"measurement": "EC50", "setting": "EBI2 [2]; [11]", "value": "125 ± 66", "unit": "nM"},
      {"measurement": "IC50", "setting": "EBI2 [1]; [12]", "value": "> 10000", "unit": "nM"},
      {"measurement": "EC50", "setting": "EBI2 [3]; [13]", "value": "310 ± 261", "unit": "nM"}
    ]},
    {"compound": "C[C@H](CCCC(C)(C)O)[C@H]1CC[C@H]2[C@@H]3[C@@H](O)C=C4C[C@@H](O)CC[C@]4(C)[C@H]3CC[C@]12C", "note": "[7β, 25-OHC, cholest-5-ene-3β, 7β, 25-triol]", "values": [
      {"measurement": "EC50", "setting": "EBI2 [4]", "value": "~50", "unit": "nM"}
    ]},
    {"compound": "[3H]C1(O)C=C2CC(O)CCC2(C)C2CCC3(C)C(C(C)CCCC(C)(C)O)CCC3C21", "note": "(stereo not drawn) [[^3H]-7α, 25-OHC]", "values": [
      {"measurement": "binding of radioligand to membranes from parental cells", "setting": "[5]", "value": "did not bind"}
    ]},
    {"compound": "CC(C)CCC[C@@H](C)[C@H]1CC[C@H]2[C@@H]3CC=C4C[C@@H](O)CC[C@]4(C)[C@H]3CC[C@]12C", "note": "[cholesterol]", "values": [
      {"measurement": "EC50", "setting": "EBI2 [2]", "value": "> 10000", "unit": "nM"},
      {"measurement": "IC50", "setting": "EBI2 [1]", "value": "> 10000", "unit": "nM"},
      {"measurement": "EC50", "setting": "EBI2 [3]", "value": "> 10000", "unit": "nM"}
    ]},
    {"compound": "C[C@H](CCCC(C)(C)O)[C@H]1CC[C@H]2[C@@H]3CC=C4C[C@@H](O)CC[C@]4(C)[C@H]3CC[C@]12C", "note": "[25-OHC]", "values": [
      {"measurement": "EC50", "setting": "EBI2 [2]; [11]", "value": "727 ± 232", "unit": "nM"},
      {"measurement": "IC50", "setting": "EBI2 [1]; [12]", "value": "> 10000", "unit": "nM"},
      {"measurement": "EC50", "setting": "EBI2 [3]; [13]", "value": "3030 ± 2640", "unit": "nM"}
    ]},
    {"compound": "C[C@@H](CO)CCC[C@@H](C)[C@H]1CC[C@H]2[C@@H]3[C@H](O)C=C4C[C@@H](O)CC[C@]4(C)[C@H]3CC[C@]12C", "note": "[7α, 27-OHC]", "values": [
      {"measurement": "EC50", "setting": "EBI2 [2]; [11]", "value": "5 ± 2", "unit": "nM"},
      {"measurement": "interaction with nuclear hormone receptors", "setting": "[6]", "value": "In none of these assays did we see a significant interaction"},
      {"measurement": "IC50", "setting": "EBI2 [1]; [12]", "value": "362 ± 32", "unit": "nM"},
      {"measurement": "interaction with other GPCRs", "setting": "31 different GPCRs", "value": "In none of these assays did we see a significant interaction"},
      {"measurement": "EC50", "setting": "EBI2 [3]; [13]", "value": "5 ± 4", "unit": "nM"}
    ]},
    {"compound": "C[C@H](CCCC(C)(C)O)[C@H]1CC[C@H]2[C@@H]3[C@H](O)C=C4C[C@@H](O)CC[C@]4(C)[C@H]3CC[C@]12C", "note": "[7α, 25-OHC, 5-cholesten-3β, 7α, 25-triol]", "values": [
      {"measurement": "sensitivity of bioassay", "setting": "[7]", "value": "subnanomolar sensitivity"},
      {"measurement": "calcium response of parental cells lacking EBI2", "setting": "[8]", "value": "did not respond"},
      {"measurement": "chemoattraction of EBV-infected B cells", "setting": "[9]", "value": "can potently attract"},
      {"measurement": "interaction with nuclear hormone receptors", "setting": "[6]", "value": "In none of these assays did we see a significant interaction"},
      {"measurement": "migration of BMDC from wild type and Ebi2(−/−) animals", "setting": "[10]", "value": "only wild type cells migrate"},
      {"measurement": "interaction with other GPCRs", "setting": "31 different GPCRs", "value": "In none of these assays did we see a significant interaction"},
      {"measurement": "chemoattraction of RS11846 cells", "setting": "RS11846 cells; bell shaped activity curve", "value": "can potently attract"},
      {"measurement": "EC50", "setting": "EBI2 [3]", "value": "2 ± 2", "unit": "nM"}
    ]},
    {"compound": "CO[C@H]1C=C2C[C@@H](O)CC[C@]2(C)[C@H]2CC[C@]3(C)[C@@H]([C@H](C)CCCC(C)C)CC[C@H]3[C@H]12", "note": "[7-methoxy derivate of 7β-OHC]", "values": [
      {"measurement": "activation of EBI2", "setting": "EBI2 [4]; initial test of candidates (Fig. S3)", "value": "did not activate EBI2"}
    ]}
  ]
}
